≈ marks a conversion by molar mass, not a printed value.
Columns and labels:
Alternaria solani [1] = experiment: Antimicrobial activity against Alternaria solani at 50 ug/mL by mycelium growth rate method; format: functional
How it was run: (§1)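 Mycelium growth-rate assay with anthranilamide and fenpiclonil as controls. Colony diameter is measured once the mycelia have grown completely, and the inhibition rate is calculated from the diameters by formula.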

Mycosphaerella arachidis [2] = experiment: Antimicrobial activity against Cercospora arachidicola at 50 ug/mL by mycelium growth rate method; format: functional; how it was run: as §1
Fusarium [3] = experiment: Antimicrobial activity against Fusarium […] at 50 ug/mL by mycelium growth rate method; format: functional; how it was run: as §1
Fusarium graminearum [4] = experiment: Antimicrobial activity against Gibberella zeae at 50 ug/mL by mycelium growth rate method; format: functional
How it was run: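 Mycelium growth rate assay with anthranilamide and fenpiclonil as controls. Once mycelia had grown completely, the mycelial diameter was measured and the inhibition rate was calculated from it by formula.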

[5] = test system: Botryosphaeria berengeriana; experiment: Antimicrobial activity against Physalospora piricola at 50 ug/mL by mycelium growth rate method; format: functional; how it was run: as §1
Alternaria solani [6] = experiment: Antimicrobial activity against Alternaria solani by mycelium growth rate method; format: functional, organism-based; how it was run: as §1
Mycosphaerella arachidis [7] = experiment: Antimicrobial activity against Cercospora arachidicola by mycelium growth rate method; format: functional, organism-based; how it was run: as §1
Fusarium [8] = experiment: Antimicrobial activity against Fusarium […] by mycelium growth rate method; format: functional, organism-based; how it was run: as §1
Fusarium graminearum [9] = experiment: Antimicrobial activity against Gibberella zeae by mycelium growth rate method; format: functional, organism-based
[10] = test system: Botryosphaeria berengeriana; experiment: Antimicrobial activity against Physalospora piricola by mycelium growth rate method; format: functional, organism-based; how it was run: as §1

Compound	inhibition at 50 µg/mL (Alternaria solani [1])	inhibition at 50 µg/mL (Mycosphaerella arachidis [2])	inhibition at 50 µg/mL (Fusarium [3])	inhibition at 50 µg/mL (Fusarium graminearum [4])	inhibition at 50 µg/mL [5]	EC50 (Alternaria solani [6])	EC50 (Mycosphaerella arachidis [7])	EC50 (Fusarium [8])	EC50 (Fusarium graminearum [9])	EC50 [10]
N#Cc1cccc(CONC(=O)c2cc(Br)c(Br)[nH]2)c1	21.1%	35.7%	18%	8.8%	25.3%					
N#Cc1ccc(CONC(=O)c2cc(Br)c(Br)[nH]2)cc1	31.6%	35%	19%	20.6%	48.1%					
O=C(NOCc1ccc([N+](=O)[O-])cc1)c1cc(Br)c(Br)[nH]1	26.7%	18.8%	17.6%	13%	16.7%					
CO/C=C(/C(=O)OC)c1ccccc1CONC(=O)c1cc(Br)c(Br)[nH]1	52.4%	26.7%	6.7%	0%	13.6%					
C#CCOc1ccc(CONC(=O)c2ccc[nH]2)cc1OC	35.3%	20%	16.7%	9.1%	100%	> 50 mg/L	> 50 mg/L	> 50 mg/L	> 50 mg/L	4.5 mg/L (≈ 15 µM)
O=C(NOCc1ccc(F)cc1)c1ccc[nH]1	0%	12%	0%	7%	6.2%					
CO/C=C(/C(=O)OC)c1ccccc1CONC(=O)c1ccc[nH]1	0%	13.3%	0%	8.5%	16.1%					
C#CCOc1ccc(CONC(=O)c2[nH]c(Br)c(Br)c2Br)cc1OC	11.8%	33.3%	22.2%	9.1%	25.8%					
O=C(NOCc1ccc(F)cc1)c1[nH]c(Br)c(Br)c1Br	19.2%	28%	8.3%	15.5%	18.5%					
CO/C=C(/C(=O)OC)c1ccccc1CONC(=O)c1[nH]c(Br)c(Br)c1Br	5.9%	26.7%	27.8%	13.6%	25%					
C#CCOc1ccc(CONC(=O)c2cc(Cl)c(Cl)[nH]2)cc1OC	42.3%	44%	0%	21.1%	6.2%					
O=C(NOCc1ccc(F)cc1)c1cc(Cl)c(Cl)[nH]1	30.8%	16%	22.2%	19.5%	18.5%					
CO/C=C(/C(=O)OC)c1ccccc1CONC(=O)c1cc(Cl)c(Cl)[nH]1	42.3%	40%	8.3%	21.1%	24.7%					
C#CCOc1ccc(CON(C)C(=O)c2ccc[nH]2)cc1OC	13.3%	19.2%	31.6%	0%	5.8%					
C#CCOc1ccc(CON(C)C(=O)c2cccn2C)cc1OC	16.7%	7.7%	31.6%	20%	6%					
C#CCOc1ccc(CONC(=O)c2cc(Br)c(Br)[nH]2)cc1OC	64.9%	56.3%	47.1%	8.7%	90%	20 mg/L (≈ 43.7 µM)	24.4 mg/L (≈ 53.2 µM)	> 50 mg/L	> 50 mg/L	9.78 mg/L (≈ 21.3 µM)

Compound	inhibition at 50 µg/mL (Alternaria solani [1])	inhibition at 50 µg/mL (Mycosphaerella arachidis [2])	inhibition at 50 µg/mL (Fusarium [3])	inhibition at 50 µg/mL (Fusarium graminearum [4])	inhibition at 50 µg/mL [5]	EC50 (Alternaria solani [6])	EC50 (Mycosphaerella arachidis [7])	EC50 (Fusarium [8])	EC50 (Fusarium graminearum [9])	EC50 [10]
COc1ccc(CONC(=O)c2cc(Br)c(Br)[nH]2)cc1OC	73.3%	60%	41.2%	4.6%	50%					
O=C(NOCc1ccc2c(c1)OCO2)c1cc(Br)c(Br)[nH]1	31.6%	75%	23.8%	14.7%	18.5%					
O=C(NOCc1ccccc1)c1cc(Br)c(Br)[nH]1	66.7%	53.3%	40%	9.1%	40.9%					
O=C(NOCc1ccccc1F)c1cc(Br)c(Br)[nH]1	76.2%	50.3%	41.2%	18.2%	27.3%					
O=C(NOCc1cccc(F)c1)c1cc(Br)c(Br)[nH]1	61.9%	54%	40.8%	4.5%	40.9%					
O=C(NOCc1ccc(F)cc1)c1cc(Br)c(Br)[nH]1	66.5%	62.5%	58%	21.7%	55.1%					
O=C(NOCc1ccccc1Cl)c1cc(Br)c(Br)[nH]1	19%	20%	0%	13.6%	13.4%					
O=C(NOCc1cccc(Cl)c1)c1cc(Br)c(Br)[nH]1	66.7%	80%	47%	17.4%	38.9%					
O=C(NOCc1ccc(Cl)nc1)c1cc(Br)c(Br)[nH]1	5.3%	28.6%	23.8%	0%	37%					
O=C(NOCc1ccc(Cl)cc1Cl)c1cc(Br)c(Br)[nH]1	21.1%	35.7%	33.3%	11.8%	33.3%					
O=C(NOCc1ccc(Cl)c(Cl)c1)c1cc(Br)c(Br)[nH]1	40%	43.8%	23.5%	17.4%	27.8%					
O=C(NOCc1ccc(Br)cc1)c1cc(Br)c(Br)[nH]1	31.6%	50%	4.8%	2.9%	33.3%					
N#Cc1ccccc1CONC(=O)c1cc(Br)c(Br)[nH]1	10.5%	14.3%	14%	14.7%	14.8%					
NC(=O)c1ccccc1N [ANTHRANILAMIDE]	42.3%	52%	27.8%	38%	43.2%					
N#Cc1c[nH]cc1-c1cccc(Cl)c1Cl [FENPICLONIL]	100%	100%	18%	100%	100%	0.55 mg/L (≈ 2.32 µM)	0.38 mg/L (≈ 1.6 µM)	> 50 mg/L	1.71 mg/L (≈ 7.21 µM)	0.8 mg/L (≈ 3.37 µM)
